# dFosB activator: activators of mouse delta FosB homodimer. purified delta FosB, TAMRA-CDK5 oligo fluorescence polarization; percent of positive-control signal above neutral wells. activation, % at 25 µM. 0.99% of 340,000 active. P13346;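 active = mean activation above about 17%, with every replicate also reaching it, limit read from the data, passing the limit was not always enough; inconclusive = only one of the two conditions met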
# Target sequence (P13346 whole entry, looked up): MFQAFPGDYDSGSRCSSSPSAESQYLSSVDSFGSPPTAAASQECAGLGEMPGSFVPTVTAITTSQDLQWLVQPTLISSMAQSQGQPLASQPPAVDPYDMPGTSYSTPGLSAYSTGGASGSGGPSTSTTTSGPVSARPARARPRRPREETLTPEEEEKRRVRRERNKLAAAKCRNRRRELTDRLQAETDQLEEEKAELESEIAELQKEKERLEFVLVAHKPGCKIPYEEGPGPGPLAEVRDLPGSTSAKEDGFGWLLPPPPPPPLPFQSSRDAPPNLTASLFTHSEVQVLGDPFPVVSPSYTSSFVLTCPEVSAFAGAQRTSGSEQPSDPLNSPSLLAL
# SR-BI HDL uptake: blocks mouse SR-BI lipid uptake from DiI-HDL; inhibition, % at 12.5 µM; AID 488896; ldlA[mSR-BI] CHO cells, DiI-HDL uptake fluorescence, 3 h; Q61009; 0.96% of 320,000 active;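 active = mean replicate inhibition of at least 70% and a set share of replicates each scoring 70 or more; inconclusive = meets just one of the two criteria; inactive = fails both criteria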;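 note: 0% = median of neutral control wells and 100% = median of positive control wells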
# SR-BI DiI-HDL act: enhances SR-BI lipid uptake from DiI-HDL. CHO ldlA[mSR-BI] cells, DiI-HDL uptake fluorescence, 3 h; 100 = double the neutral-control signal. activation, % at 12.5 µM. 0.096% of 320,000 active. AID 504775;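 active = mean replicate activation of at least 60% and every replicate at or above 60%; inconclusive = mean or all-replicate condition met, but not both; inactive = mean below 60% and not all replicates reaching 60%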;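 note: 0% = median plate neutral-control signal and 100% = twice that signal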
#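 Test system: SR-BI-overexpressing, LDLR-lacking CHO cells; Also added: labelled HDL, 10 µg/mL; Measured by: bottom-read cell fluorescence after medium removal, ex 550/em 595 nm; Timing: 3 h uptake period with compound, 37 °C; Buffer or medium: F12, 0.5% BSA, 25 mM HEPES; Doses: single compound concentration, delivered by pin transfer.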
# CDK5 inh: CDK5/p35 (human) kinase inhibition | AID 488839 | Recombinant CDK5/p35, ADP-Glo luminescence, 60 min | 0.01% of 330,000 active | inhibition, % at 10 µM;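 active = highest replicate inhibition of at least 50% and at least 75% of replicates reaching 50%; inconclusive = only one of the two criteria met; inactive = both criteria failed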;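 note: plate controls were DMSO neutral control for no effect and GW8510 at 10 µM for full effect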
# Active calls of the source: *; u = inconclusive; x = not tested or not shown; ! = not confirmed by another sample. This is a sample that favours compounds with a hit; in the whole collection about 2% have one here.
SMILES,dFosB activator,SR-BI HDL uptake,SR-BI DiI-HDL act,CDK5 inh
CN1C(=O)CSc2ccc(NC(=O)N3CCN(c4ccccc4)CC3)cc21,-9,78*,-78,1
Cc1ccc(C)c(Nc2c([N+](=O)[O-])cc(C(=O)N3CC(=O)Nc4ccccc43)cc2[N+](=O)[O-])c1,-9,u,-72,0
COc1ccc(NS(=O)(=O)c2cccc(C(=O)N/N=C/c3cn(-c4ccccc4)nc3-c3ccccc3)c2)cc1,u,96*,-96,-8
CCOC(=O)C1CCN(C(=O)/C=C/c2ccc(S(=O)(=O)N3CCOCC3)cc2)CC1,1,-63,63*,-1
CN(C)c1ccc(/C=C/c2cc[n+](C)cc2)cc1,32*,-19,19,0
COc1ccc(Nc2nc(-c3cccc([N+](=O)[O-])c3)nc3ccccc23)cc1,-6,88*,-88,-1
CCc1ccccc1NC(=S)NCC1CCN(c2ccc(OC)cc2)C1 (stereo not drawn),-6,x,x,1
COC(=O)c1cnc(Oc2ccc(NC(=O)NC(=O)c3ccccc3Cl)cc2)cc1C(F)(F)F,-3,x,x,-1
COc1cccc(C(=O)c2sc(NC(C)C)nc2N)c1,-4,-6,6,55*
COc1cccc(C(C(=O)NC2CCCC2)N(C(=O)c2ccco2)c2ccc(C(C)=O)cc2)c1OC (stereo not drawn),-16,-234,234*,0
O=C(N/N=C\c1cc([N+](=O)[O-])ccc1N1CCOCC1)c1ccccn1,9,6,-6,1
CCOc1ccc(N(CC(=O)N2CCc3ccccc32)S(=O)(=O)c2c(C)noc2C)cc1,-1,-3,3,1
Oc1ccc(-c2sc(Nc3ccccc3)n[n+]2-c2ccc(F)cc2)cc1,2,-33,33,1
CCN(CC)CCN(C(=O)c1ccc([N+](=O)[O-])cc1)c1nc2c(OC)cccc2s1,2,-4,4,-4
CC(C)(C)c1cc(C(=O)N/N=C/c2ccccn2)n[nH]1,0,-320,320*,-3
Cc1ccnc(Nc2nc(-c3ccc(O)cc3O)cs2)c1,-3,83*,-83,2
COc1ccc(/C=N/NC(=O)c2ccc(N(C)S(=O)(=O)c3ccccc3)cc2)c(OC)c1,5,64,-64,-1
O=C1c2ccccc2C(=Nc2ccccc2)C1c1cccc(Br)c1 (stereo not drawn),-12,81*,-81,2
CCOc1ccc(-c2nnn(CC(=O)Nc3cc(OC)ccc3OC)n2)cc1OCC,3,33,-33,1
Cc1ccc(S(=O)(=O)N2CCN(S(=O)(=O)N3CCCCCC3)CC2)cc1,-18,-15,15,-4
OCCCNc1nc(-c2ccc(Cl)cc2)nc2ccccc12,-23,50,-50,0
CCN(CC(=O)Nc1ccc2c(c1)OCCO2)C(=O)c1ccc(C(F)(F)F)cc1,-10,7,-7,2
CCN(CC)CCn1c2ccccc2c2nc3ccc([N+](=O)[O-])cc3cc21,51*,26,-26,-1
COc1cc(OC)c(NC(=O)c2ccco2)cc1Cl,-9,35,-35,1
CCOC(=O)C1=C(C)NC(=O)C(C#N)C1c1ccco1 (stereo not drawn),-1,-61,61*,-1
SMILES,dFosB activator,SR-BI HDL uptake,SR-BI DiI-HDL act,CDK5 inh
O=C(Cn1nc(C(=O)O)c2ccccc2c1=O)c1cc(F)ccc1F,8,x,x,1
CCCN(CCC)CCCNC(=S)Nc1ccc2nc(N3CCN(C)CC3)cc(C)c2c1,12,x,x,2
COc1cccc(C(=O)Nc2cc(NC(=O)c3cccs3)ccc2C)c1OC,-10,69,-69,-1
CCOC(=O)c1sc2nc(-c3ccco3)c3c(c2c1N)CC(C)(C)OC3,-18,75*,-75,-1
NC(=O)COC(=O)/C=C/c1ccc(S(=O)(=O)N2CCCCCC2)cc1,2,4,-4,0
C/C(CCC1CC(C)OC1=O)=N\NC(N)=S (stereo not drawn),1,71*,-71,1
COc1ccc(NC(=O)c2ccccc2Cl)c(NC(=O)c2ccco2)c1,-9,15,-15,1
CCOc1ccc(C2c3[nH]c4ccccc4c3C[C@H]3C(=O)N(C4CCN(Cc5ccccc5)CC4)CC(=O)N23)cc1OC (stereo partly drawn),35*,-41,41,0
C(C#CCCCCCCCCC[n+]1ccccc1)#CCCCCCCCCC[n+]1ccccc1,49*,-16,16,0

# Screening data as filed in PubChem.
